According to ChEMBL document CHEMBL1151448, “Comparative antianaerobic activities of doripenem determined by MIC and time-kill analysis” (2008):
In brackets after ≈: the same amount, converted by molar mass. Activity calls are given as the source filed them. The rule behind the calls is not given here.

Experiments:
Bacteroides fragilis [1] = assay: Antimicrobial activity against beta lactamase-positive Bacteroides fragilis isolated from intra-abdominal infection and pelvic inflammatory disease patients after 48 hrs by agar dilution method; assay type: functional
How it was run: (§1)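 CLSI agar dilution on brucella blood agar supplemented with laked sheep blood, hemin and vitamin K. Inocula of about 1 × 10^5 CFU/spot were applied by Steers replicator, and plates were incubated 48 h at 35°C in an anaerobic glove box. MIC was the concentration giving marked growth reduction versus the anaerobic control plate. QC strains were included each run, and β-lactamase was detected by Cefinase disk.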

Bacteroides fragilis [2] = assay: Antimicrobial activity against beta lactamase-positive Bacteroides fragilis isolated from intra-abdominal infection and pelvic inflammatory disease patients after 48 hrs by time kill analysis; assay type: functional
How it was run: (§2)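 The MIC was read by inspecting macrodilution time-kill tubes. Vials held prereduced brucella broth with 5% laked horse blood cells, hemin 5 μg/ml and vitamin K1 1 μg/ml. Final inoculum was 10^6–10^7 CFU/ml, prepared inside the anaerobe chamber. Vials were incubated 48 h at 35°C in a shaking water bath.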

[3] = test system: Bacteroides thetaiotaomicron; assay: Antimicrobial activity against beta lactamase-positive Bacteroides thetaiotaomicron isolated from intra-abdominal infection and pelvic inflammatory disease patients after 48 hrs by time kill analysis; assay type: functional; how it was run: as §2
Fusobacterium nucleatum [4] = assay: Antimicrobial activity against beta lactamase-positive Fusobacterium nucleatum isolated from intra-abdominal infection and pelvic inflammatory disease patients after 48 hrs by time kill analysis; assay type: functional; how it was run: as §2
Prevotella intermedia = assay: Bactericidal activity against beta lactamase-positive Prevotella intermedia isolated from intra-abdominal infection and pelvic inflammatory disease patients assessed as bacterial killing at 2 times MIC after 48 hrs by time kill analysis; assay type: functional
How it was run: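 Anaerobic macrodilution time-kill. Inoculum from brucella blood plates, prepared and diluted in prereduced brucella broth inside the anaerobe chamber. Final 10^6 to 10^7 CFU/ml in prereduced brucella broth with 5% laked horse blood cells, 5 μg/ml hemin and 1 μg/ml vitamin K1. […] Shaken at 35°C for 48 h. Viable counts taken at 6, 12, 24 and 48 h. 99.9% kill taken as bactericidal.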

[5] = test system: Parabacteroides distasonis; assay: Antimicrobial activity against beta lactamase-positive Bacteroides distasonis isolated from intra-abdominal infection and pelvic inflammatory disease patients after 48 hrs by agar dilution method; assay type: functional; how it was run: as §1
Prevotella disiens = assay: Antimicrobial activity against beta lactamase-positive Prevotella disiens isolated from intra-abdominal infection and pelvic inflammatory disease patients after 48 hrs by agar dilution method; assay type: functional; how it was run: as §1
[6] = test system: Prevotella melaninogenica; assay: Antimicrobial activity against beta lactamase-positive Prevotella melaninogenica isolated from intra-abdominal infection and pelvic inflammatory disease patients after 48 hrs by agar dilution method; assay type: functional; how it was run: as §1
Prevotella denticola = assay: Antimicrobial activity against beta lactamase-positive Prevotella denticola isolated from intra-abdominal infection and pelvic inflammatory disease patients after 48 hrs by agar dilution method; assay type: functional; how it was run: as §1
Prevotella corporis = assay: Antimicrobial activity against beta lactamase-positive Prevotella corporis isolated from intra-abdominal infection and pelvic inflammatory disease patients after 48 hrs by agar dilution method; assay type: functional; how it was run: as §1
[7] = test system: Porphyromonas asaccharolytica; assay: Antimicrobial activity against Porphyromonas asaccharolyticus isolated from intra-abdominal infection and pelvic inflammatory disease patients after 48 hrs by agar dilution method; assay type: functional; how it was run: as §1
Fusobacterium nucleatum [8] = assay: Antimicrobial activity against beta lactamase-positive Fusobacterium nucleatum isolated from intra-abdominal infection and pelvic inflammatory disease patients after 48 hrs by agar dilution method; assay type: functional; how it was run: as §1
[9] = test system: Fusobacterium necrophorum; assay: Antimicrobial activity against Fusobacterium necrophorum isolated from intra-abdominal infection and pelvic inflammatory disease patients after 48 hrs by agar dilution method; assay type: functional; how it was run: as §1
Fusobacterium mortiferum = assay: Antimicrobial activity against beta lactamase-positive Fusobacterium mortiferum isolated from intra-abdominal infection and pelvic inflammatory disease patients after 48 hrs by agar dilution method; assay type: functional; how it was run: as §1
[10] = test system: Peptostreptococcus anaerobius; assay: Antimicrobial activity against Peptostreptococcus anaerobius isolated from intra-abdominal infection and pelvic inflammatory disease patients after 48 hrs by agar dilution method; assay type: functional; how it was run: as §1
Anaerococcus prevotii = assay: Antimicrobial activity against Anaerococcus prevotii isolated from intra-abdominal infection and pelvic inflammatory disease patients after 48 hrs by agar dilution method; assay type: functional; how it was run: as §1
[11] = test system: Peptoniphilus asaccharolyticus; assay: Antimicrobial activity against Peptoniphilus asaccharolyticus isolated from intra-abdominal infection and pelvic inflammatory disease patients after 48 hrs by agar dilution method; assay type: functional; how it was run: as §1
Clostridium perfringens [12] = assay: Antimicrobial activity against Clostridium perfringens isolated from intra-abdominal infection and pelvic inflammatory disease patients after 48 hrs by agar dilution method; assay type: functional
How it was run: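 CLSI agar dilution on brucella blood agar supplemented with laked sheep blood, hemin and vitamin K. Inoculum about 1 × 10^5 CFU/spot, applied by Steers replicator. Plates incubated 48 h at 35°C in an anaerobic glove box. MIC is the concentration giving marked growth reduction versus the anaerobic control plate. Standard QC strains included in each run.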

Clostridioides difficile [13] = assay: Antimicrobial activity against Clostridium difficile isolated from intra-abdominal infection and pelvic inflammatory disease patients after 48 hrs by agar dilution method; assay type: functional; how it was run: as §1
[Clostridium] innocuum = Antimicrobial activity against Clostridium innocuum isolated from intra-abdominal infection and pelvic inflammatory disease patients after 48 hrs by agar dilution method; assay type: functional; how it was run: as §1
Thomasclavelia ramosa = assay: Antimicrobial activity against Clostridium ramosum isolated from intra-abdominal infection and pelvic inflammatory disease patients after 48 hrs by agar dilution method; assay type: functional; how it was run: as §1
[14] = test system: Paraclostridium bifermentans; assay: Antimicrobial activity against Clostridium bifermentans isolated from intra-abdominal infection and pelvic inflammatory disease patients after 48 hrs by agar dilution method; assay type: functional; how it was run: as §1
[15] = test system: Enterocloster clostridioformis; assay: Antimicrobial activity against Clostridium clostridioforme isolated from intra-abdominal infection and pelvic inflammatory disease patients after 48 hrs by agar dilution method; assay type: functional; how it was run: as §1
Clostridium perfringens [16] = assay: Bactericidal activity against Clostridium perfringens isolated from intra-abdominal infection and pelvic inflammatory disease patients assessed as bacterial killing at 2 times MIC after 48 hrs by time kill analysis; assay type: functional
How it was run: (§3)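 Time-kill in prereduced brucella broth with 5% laked horse blood cells, hemin and vitamin K1. […] Viable counts taken at 6, 12, 24 and 48 h, plates incubated 48 h anaerobically. Kill scored as 90%, 99% or 99.9%; 99.9% defines bactericidal.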

Clostridioides difficile [17] = assay: Bactericidal activity against Clostridium difficile isolated from intra-abdominal infection and pelvic inflammatory disease patients assessed as 99.9% bacterial killing at 2 times MIC after 48 hrs by time kill analysis; assay type: functional, organism-based
How it was run: (§4)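 Macrodilution time-kill in prereduced brucella broth with 5% laked horse blood, hemin 5 μg/ml and vitamin K1 1 μg/ml, at final inoculum 10^6–10^7 CFU/ml. […] Viable counts were taken at 6, 12, 24 and 48 h on plates incubated 48 h anaerobically. 99.9% kill was taken as bactericidal.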

Bacteroides fragilis [18] = assay: Bactericidal activity against beta lactamase-positive Bacteroides fragilis isolated from intra-abdominal infection and pelvic inflammatory disease patients assessed as bacterial killing at MIC after 24 hrs by time kill analysis; assay type: functional; how it was run: as §4
Clostridium perfringens [19] = assay: Bactericidal activity against Clostridium perfringens isolated from intra-abdominal infection and pelvic inflammatory disease patients assessed as bacterial killing at MIC after 24 hrs by time kill analysis; assay type: functional; how it was run: as §3
Clostridioides difficile [20] = assay: Bactericidal activity against Clostridium difficile isolated from intra-abdominal infection and pelvic inflammatory disease patients assessed as bacterial killing at MIC after 24 hrs by time kill analysis; assay type: functional; how it was run: as §4

SMILES: C[C@@H](O)[C@H]1C(=O)N2C(C(=O)O)=C(SCCNC=N)C[C@H]12 [IMIPENEM ANHYDROUS]
- MIC50 (Bacteroides fragilis [1]): 0.125 mg/L (≈ 0.418 µM)
- MIC90 (Bacteroides fragilis [1]): 0.25 mg/L (≈ 0.835 µM)
- MIC (Bacteroides fragilis [2]): 0.06 mg/L (≈ 0.2 µM)
- MIC [3]: 0.25 mg/L (≈ 0.835 µM)
- MIC (Fusobacterium nucleatum [4]): 0.016 mg/L (≈ 0.0534 µM)
- Activity (Prevotella intermedia): 99%
- MIC50 [5]: 0.5 mg/L (≈ 1.67 µM)
- MIC90 [5]: 1 mg/L (≈ 3.34 µM)
- MIC (Prevotella disiens): 0.03 mg/L (≈ 0.1 µM)
- MIC50 (Prevotella disiens): 0.03 mg/L (≈ 0.1 µM)
- MIC90 (Prevotella disiens): 0.125 mg/L (≈ 0.418 µM)
- MIC50 [6]: 0.03 mg/L (≈ 0.1 µM)
- MIC90 [6]: 0.03 mg/L (≈ 0.1 µM)
- MIC50 (Prevotella denticola): 0.03 mg/L (≈ 0.1 µM)
- MIC90 (Prevotella denticola): 0.06 mg/L (≈ 0.2 µM)
- MIC50 (Prevotella corporis): 0.03 mg/L (≈ 0.1 µM)
- MIC90 (Prevotella corporis): 0.06 mg/L (≈ 0.2 µM)
- MIC [7]: ≤ 0.016 mg/L
- MIC50 (Fusobacterium nucleatum [8]): 0.03 mg/L (≈ 0.1 µM)
- MIC90 (Fusobacterium nucleatum [8]): 0.03 mg/L (≈ 0.1 µM)
- MIC [9]: ≤ 0.016 mg/L
- MIC50 [9]: ≤ 0.016 mg/L
- MIC90 [9]: 0.25 mg/L (≈ 0.835 µM)
- MIC50 (Fusobacterium mortiferum): 1 mg/L (≈ 3.34 µM)
- MIC90 (Fusobacterium mortiferum): 1 mg/L (≈ 3.34 µM)
- MIC [10]: 0.06 mg/L (≈ 0.2 µM)
- MIC50 [10]: 0.06 mg/L (≈ 0.2 µM)
- MIC90 [10]: 1 mg/L (≈ 3.34 µM)
- MIC (Anaerococcus prevotii): ≤ 0.016 mg/L
- MIC [11]: ≤ 0.016 mg/L
- MIC50 [11]: ≤ 0.016 mg/L
- MIC90 [11]: 0.03 mg/L (≈ 0.1 µM)
- MIC50 (Clostridium perfringens [12]): 0.06 mg/L (≈ 0.2 µM)
- MIC90 (Clostridium perfringens [12]): 0.125 mg/L (≈ 0.418 µM)
- MIC50 (Clostridioides difficile [13]): 8 mg/L (≈ 26.7 µM)
- MIC90 (Clostridioides difficile [13]): 8 mg/L (≈ 26.7 µM)
- MIC ([Clostridium] innocuum): 1 mg/L (≈ 3.34 µM)
- MIC50 ([Clostridium] innocuum): 1 mg/L (≈ 3.34 µM)
- MIC (Thomasclavelia ramosa): 0.25 mg/L (≈ 0.835 µM)
- MIC50 (Thomasclavelia ramosa): 0.25 mg/L (≈ 0.835 µM)
- MIC [14]: 0.25 mg/L (≈ 0.835 µM)
- MIC [15]: 2 mg/L (≈ 6.68 µM)
- Activity (Clostridium perfringens [16]): 99%
- Activity (Clostridioides difficile [17]): inactive
- Activity (Bacteroides fragilis [18]): 90%
- Activity (Clostridium perfringens [19]): 90%
- Activity (Clostridioides difficile [20]): 90%

SMILES: C[C@@H](O)[C@H]1C(=O)N2C(C(=O)O)=C(S[C@@H]3CN[C@H](C(=O)Nc4cccc(C(=O)O)c4)C3)[C@H](C)[C@H]12
- MIC (Bacteroides fragilis [1]): 0.25 mg/L (≈ 0.526 µM)
- MIC50 (Bacteroides fragilis [1]): 0.25 mg/L (≈ 0.526 µM)
- MIC90 (Bacteroides fragilis [1]): 2 mg/L (≈ 4.21 µM)
- MIC (Bacteroides fragilis [2]): 0.25 mg/L (≈ 0.526 µM)
- MIC [3]: 0.5 mg/L (≈ 1.05 µM)
- MIC (Fusobacterium nucleatum [4]): 0.008 mg/L (≈ 0.0168 µM)
- Activity (Prevotella intermedia): 99%
- MIC [5]: 0.5 mg/L (≈ 1.05 µM)
- MIC50 [5]: 0.5 mg/L (≈ 1.05 µM)
- MIC90 [5]: 1 mg/L (≈ 2.1 µM)
- MIC50 (Prevotella disiens): 0.06 mg/L (≈ 0.126 µM)
- MIC90 (Prevotella disiens): 0.25 mg/L (≈ 0.526 µM)
- MIC50 (Prevotella denticola): 0.125 mg/L (≈ 0.263 µM)
- MIC90 (Prevotella denticola): 0.5 mg/L (≈ 1.05 µM)
- MIC50 (Prevotella corporis): 0.03 mg/L (≈ 0.0631 µM)
- MIC90 (Prevotella corporis): 0.06 mg/L (≈ 0.126 µM)
- MIC [7]: ≤ 0.016 mg/L
- MIC (Fusobacterium nucleatum [8]): ≤ 0.016 mg/L
- MIC50 (Fusobacterium nucleatum [8]): ≤ 0.016 mg/L
- MIC90 (Fusobacterium nucleatum [8]): 0.03 mg/L (≈ 0.0631 µM)
- MIC [9]: ≤ 0.016 mg/L
- MIC50 [9]: ≤ 0.016 mg/L
- MIC90 [9]: 0.125 mg/L (≈ 0.263 µM)
- MIC (Fusobacterium mortiferum): 0.06 mg/L (≈ 0.126 µM)
- MIC50 (Fusobacterium mortiferum): 0.06 mg/L (≈ 0.126 µM)
- MIC90 (Fusobacterium mortiferum): 0.5 mg/L (≈ 1.05 µM)
- MIC50 [10]: 0.5 mg/L (≈ 1.05 µM)
- MIC90 [10]: 2 mg/L (≈ 4.21 µM)
- MIC (Anaerococcus prevotii): ≤ 0.016 mg/L
- MIC [11]: ≤ 0.016 mg/L
- MIC50 [11]: ≤ 0.016 mg/L
- MIC90 [11]: 0.06 mg/L (≈ 0.126 µM)
- MIC50 (Clostridium perfringens [12]): 0.06 mg/L (≈ 0.126 µM)
- MIC90 (Clostridium perfringens [12]): 0.125 mg/L (≈ 0.263 µM)
- MIC (Clostridioides difficile [13]): 4 mg/L (≈ 8.41 µM)
- MIC50 (Clostridioides difficile [13]): 4 mg/L (≈ 8.41 µM)
- MIC90 (Clostridioides difficile [13]): 8 mg/L (≈ 16.8 µM)
- MIC ([Clostridium] innocuum): 2 mg/L (≈ 4.21 µM)
- MIC50 ([Clostridium] innocuum): 2 mg/L (≈ 4.21 µM)
- MIC (Thomasclavelia ramosa): 1 mg/L (≈ 2.1 µM)
- MIC50 (Thomasclavelia ramosa): 1 mg/L (≈ 2.1 µM)
- MIC [14]: 0.125 mg/L (≈ 0.263 µM)
- MIC [15]: 1 mg/L (≈ 2.1 µM)
- Activity (Clostridium perfringens [16]): 99%
- Activity (Clostridioides difficile [17]): inactive
- Activity (Bacteroides fragilis [18]): 90%
- Activity (Clostridium perfringens [19]): 90%
- Activity (Clostridioides difficile [20]): 90%
